# Results taken from publication PMC4077163 (Bioorganic & medicinal chemistry letters, 2014).
# Square brackets hold non-standard residues; d marks the D form. Peptide text beside a SMILES is read from it. * marks the point of attachment. pY = N[C@@H](Cc1ccc(OP(=O)(O)O)cc1)C(=O)O; Hydrocinnamoyl = O=C(CCc1ccccc1)*; Ac6c = NC1(C(=O)O)CCCCC1; Cbz = O=C(OCc1ccccc1)*
# How the values were obtained:
# Grb2 SH2 domain [1] = target: T1, Grb2 SH2 domain (Homo sapiens, UniProt P62993); test: Isothermal titration calorimetry; type: binding; conditions: for ΔG° / ΔH° / −TΔS°: ITC, 25 °C, HEPES (50 mM), NaCl (150 mM), pH 7.45 ± 0.05; for potency relative to indolyl compound 10: from ITC data of Table 1
# T1 sequence (P62993 60-152 limits assumed): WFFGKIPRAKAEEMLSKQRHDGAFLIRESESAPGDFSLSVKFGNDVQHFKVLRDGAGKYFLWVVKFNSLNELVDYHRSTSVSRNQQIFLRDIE
# Procedure, shortened: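 Tripeptide phosphotyrosine-analogue ligands were titrated against the Grb2 SH2 domain by ITC at 25 °C in 50 mM HEPES, 150 mM NaCl, pH 7.45 ± 0.05. Ka, ΔG°, ΔH° and ΔS° were taken from the titrations. Each ligand had three or more runs. The n value of each run was normalized by adjusting ligand concentration, then the runs were averaged.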
# Grb2 SH2 domain [2] = target: T1, Grb2 SH2 domain; test: Literature affinity; type: binding; conditions: ratio of literature IC50 values, more potent than 3
Compound,Kd (Grb2 SH2 domain [1]) [µM],ΔG° (Grb2 SH2 domain [1]) [kcal/mol],ΔH° (Grb2 SH2 domain [1]) [kcal/mol],−TΔS° (Grb2 SH2 domain [1]),potency relative to 3 (Grb2 SH2 domain [2]),potency relative to indolyl compound 10 (Grb2 SH2 domain [1])
Cn1cc(CCC(=O)N[C@@H](Cc2ccc(OP(=O)(O)O)cc2)C(=O)NC2(C(=O)N[C@@H](CC(N)=O)C(N)=O)CCCCC2)c2ccccc21 [Compound 10],0.0877,-9.6 ± 0.1,-10.0 ± 0.3,+0.4 ± 0.1 kcal mol^−1,,
NC(=O)C[C@H](NC(=O)C1(NC(=O)[C@H](Cc2ccc(OP(=O)(O)O)cc2)NC(=O)OCc2ccccc2)CCCCC1)C(N)=O [Compound 8] (Cbz-[pY]-[Ac6c]-Asn-NH2),0.154,-9.3 ± 0.1,-9.3 ± 0.3,0.0 ± 0.1 kcal/mol,,
NC(=O)C[C@H](NC(=O)C1(NC(=O)[C@H](Cc2ccc(OP(=O)(O)O)cc2)NC(=O)OCc2cccc(N)c2)CCCCC1)C(N)=O [Compound 9],0.114,-9.5 ± 0.1,-9.1 ± 0.5,-0.4 ± 0.3 kcal/mol,about 65 fold,
CC(=O)N[C@@H](Cc1ccc(OP(=O)(O)O)cc1)C(=O)NC1(C(=O)N[C@@H](CC(N)=O)C(N)=O)CCCCC1 [Compound 7] (HELM PEPTIDE1{[ac].[O=C([C@H](Cc1ccc(OP(=O)(O)O)cc1)N[*:1])[*:2]].[O=C(C1(N[*:1])CCCCC1)[*:2]].N.[am]}$$$$V2.0),0.143,-9.3 ± 0.1,-8.5 ± 0.4,-0.8 ± 0.4 kcal/mol,,
NC(=O)C[C@H](NC(=O)C1(NC(=O)[C@H](Cc2ccc(OP(=O)(O)O)cc2)NC(=O)CCc2ccccc2)CCCCC1)C(N)=O [Compound 11] (Hydrocinnamoyl-[pY]-[Ac6c]-Asn-NH2),0.0427,-10.1 ± 0.1,-9.5 ± 0.5,-0.6 ± 0.1 kcal/mol,,about two-fold more potent
NC(=O)C[C@H](NC(=O)C1(NC(=O)[C@H](Cc2ccc(OP(=O)(O)O)cc2)NC(=O)CCC2CCCCC2)CCCCC1)C(N)=O [Compound 12],0.0347,-10.2 ± 0.1,-10.0 ± 0.5,-0.2 ± 0.1 kcal/mol,,about two-fold more potent
